Test results: ChEMBL document CHEMBL4028889 (2017)
Activity calls are given as the source filed them. The rule behind the calls is not given here.

Legend:
[1] = tested on: PC-12; assay: Neuroprotective activity against etoposide-induced apoptosis in rat PC12 cells assessed as cell viability at 3 uM pretreated for 4 hrs followed by etoposide challenge measured after 48 hrs by PrestoBlue assay (reference value: 52.13 +/- 1.13%); type: functional; settings: read-out: Activity
Outline: (§1)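 PC12 cells were plated at 50000/well on collagen-coated plates and left overnight. They were pretreated 4 h with compound, then given 15 μg/mL etoposide. Viability was read at 48 h by PrestoBlue (ex 560/em 590 nm). n = 3, mean ± SEM, as % viability.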

[2] = tested on: PC-12; assay: Neuroprotective activity against etoposide-induced apoptosis in rat PC12 cells assessed as cell viability at 0.1 uM pretreated for 4 hrs followed by etoposide challenge measured after 48 hrs by PrestoBlue assay relative to control; type: functional; settings: read-out: Activity; outline: as §1
[3] = tested on: IMR90-c4; assay: Neuroprotective activity against etoposide-induced apoptosis in human IMR90-c4 cells assessed as increase in cell viability at 0.1 to 3 uM pretreated for 4 hrs followed by etoposide challenge measured after 36 hrs by PrestoBlue assay; type: functional, cell-based
Outline: (§2)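 IMR90-c4 iPSC-derived neurons were plated at 16000 cells/well on poly-D-lysine/laminin and matured. They were pretreated 4 h with compound, then given 15 μg/mL etoposide. Viability was read at 36 h by PrestoBlue fluorescence (ex 560/em 590 nm).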

[4] = tested on: PC-12; assay: Neuroprotective activity against H2O2-induced apoptosis in rat PC12 cells assessed as increase in cell viability at 1 to 30 uM after 4 hrs by PrestoBlue assay; type: functional, cell-based
Outline: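 PC12 cells were exposed to 400 μM H2O2 with compounds at 1–30 μM. Viability was measured after 4 h with PrestoBlue.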

[5] = target: Glutamate [NMDA] receptor (Homo sapiens) (UniProt Q05586+Q12879+Q13224+O15399+O60391+Q14957+Q8TCU5); assay: Antagonist activity at NMDA receptor in human IMR90-c4 cells assessed as decrease in NMDA-mediated reduction in cell viability at 0.1 to 30 uM by PrestoBlue assay; type: cell-based
Outline: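 Neurons differentiated from IMR90-c4 iPSCs over roughly 21 days, then challenged with 500 μM NMDA. Viability was read with PrestoBlue. n = 1 with 4 technical replicates; % viability given as mean ± SEM.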

[6] = tested on: PC-12; assay: Neuroprotective activity against etoposide-induced apoptosis in rat PC12 cells assessed as increase in Bcl2/Bax ratio at 3 uM pretreated for 4 hrs followed by etoposide challenge measured after 24 hrs by Western blot method; type: functional
Outline: (§3)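 PC12 cells were pretreated 4 h with compound before etoposide and lysed after 24 or 48 h. 50 μg protein was run on 10% SDS gel and blotted. Probes were Bcl-2 (1:1000), Bax (1:500) and actin, with HRP chemiluminescence and densitometric Bcl-2/Bax ratio. n = 2, mean ± SEM.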

[7] = tested on: PC-12; assay: Neuroprotective activity against etoposide-induced apoptosis in rat PC12 cells assessed as increase in Bcl2/Bax ratio at 0.1 uM pretreated for 4 hrs followed by etoposide challenge measured after 24 hrs by Western blot method; type: functional; outline: as §3
[8] = tested on: PC-12; assay: Neuroprotective activity against etoposide-induced apoptosis in rat PC12 cells assessed as increase in Bcl2/Bax ratio at 0.1 uM pretreated for 4 hrs followed by etoposide challenge measured after 48 hrs by Western blot method; type: functional, cell-based; outline: as §3
[9] = tested on: PC-12; assay: Neuroprotective activity against etoposide-induced apoptosis in rat PC12 cells assessed as increase in Bcl2/Bax ratio at 3 uM pretreated for 4 hrs followed by etoposide challenge measured after 48 hrs by Western blot method; type: functional, cell-based; outline: as §3
[10] = tested on: PC-12; assay: Induction of autophagy in rat PC12 cells after 48 hrs by MDC staining-based flow cytometric method; type: functional, cell-based
Outline: (§4)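 PC12 cells were treated for 48 h and then stained with 0.5 mM monodansylcadaverine for 30 min at 37 °C. Trypsinized cells were pooled with floating cells and resuspended in PBS/1% FBS. 10000 cells were read by flow cytometry in the FITC channel after gating out debris. MDC staining is expressed relative to vehicle.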

[11] = tested on: PC-12; assay: Induction of autophagy in rat PC12 cells assessed as increase in beclin 1 expression after 24 hrs by Western blot method; type: functional, cell-based
Outline: (§5)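 PC12 lysates were taken after 24 h of compound treatment. 50 μg protein was run on 10% SDS gel and transferred to nitrocellulose. Blots were blocked in 5% BSA, probed overnight at 4 °C with beclin 1 (1:2000) and actin (1:5000), then HRP secondary. Chemiluminescence was quantified by densitometry.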

[12] = tested on: IMR-90; assay: Neuroprotective activity against etoposide-induced apoptosis in human IMR90-c4 cells assessed as increase in cell viability at 0.1 uM pretreated for 4 hrs followed by etoposide challenge measured after 36 hrs by PrestoBlue assay relative to control; type: functional; outline: as §2
[13] = tested on: PC-12; assay: Induction of autophagy in rat PC12 cells assessed as increase in beclin 1 expression at 0.1 uM after 24 hrs by Western blot method relative to control; type: functional; outline: as §5
[14] = tested on: PC-12; assay: Neuroprotective activity against etoposide-induced apoptosis in rat PC12 cells assessed as cell viability at 0.3 uM pretreated for 4 hrs followed by etoposide challenge measured after 48 hrs by PrestoBlue assay relative to control; type: functional; settings: read-out: Activity; outline: as §1
[15] = tested on: PC-12; assay: Neuroprotective activity against etoposide-induced apoptosis in rat PC12 cells assessed as increase in cell viability at 0.1 uM pretreated for 4 hrs followed by etoposide challenge measured after 48 hrs by PrestoBlue assay relative to control; type: functional, cell-based; outline: as §1
[16] = tested on: PC-12; assay: Induction of autophagy in rat PC12 cells at 3 uM after 48 hrs by MDC staining-based flow cytometric method relative to control; type: functional; outline: as §4
[17] = Neuroprotective activity against etoposide-induced apoptosis in human IMR90-c4 cells assessed as increase in cell viability at 3 uM pretreated for 4 hrs followed by etoposide challenge measured after 36 hrs by PrestoBlue assay relative to control; type: functional; outline: as §2
[18] = Neuroprotective activity against etoposide-induced apoptosis in human IMR90-c4 cells assessed as cell viability at 3 uM pretreated for 4 hrs followed by etoposide challenge measured after 36 hrs by PrestoBlue assay relative to control; type: functional; settings: read-out: Activity; outline: as §2
[19] = tested on: PC-12; assay: Induction of autophagy in rat PC12 cells at 10 uM after 48 hrs by MDC staining-based flow cytometric method relative to control; type: functional; outline: as §4
[20] = tested on: PC-12; assay: Induction of autophagy in rat PC12 cells assessed as increase in beclin 1 expression at 3 uM after 24 hrs by Western blot method relative to control; type: functional; outline: as §5
[21] = tested on: PC-12; assay: Induction of autophagy in rat PC12 cells assessed as increase in beclin 1 expression at 10 uM after 24 hrs by Western blot method relative to control; type: functional; outline: as §5

Q: For CCOC(=O)Nc1ccc(NCCc2ccc(F)cc2)nc1N, which viability at 3 µM [1] is on record?
A: 59.3%

Q: Which viability at 3 µM [1] does the source give for CCCCCCOC(=O)Nc1ccc(NCc2ccc(F)cc2)nc1N here?
A: 78.5%

Q: Which viability at 3 µM [1] does the source give for CCOC(=O)Nc1ccc(NCc2ccc(C(F)(F)F)cc2)nc1N here?
A: 68.4%

Q: And the viability at 0.1 µM [2]?
A: 84%

Q: What about the Activity [3] of the same compound?
A: Active

Q: What about the Activity [4] of the same compound?
A: inactive

Q: And the inhibition [5]?
A: inactive

Q: And the Activity [6]?
A: 232%

Q: And the Activity [7]?
A: 159%

Q: And the Activity [8]?
A: inactive

Q: And the Activity [9]?
A: inactive

Q: And the Activity [10]?
A: Dose-dependent effect

Q: And the Activity [11]?
A: Dose-dependent effect

Q: And the Activity [12]?
A: 75 - 76%

Q: What about the Activity [13] of the same compound?
A: 18%

Q: Which viability at 0.3 µM [14] does the source give for CCOC(=O)Nc1ccc(NCc2ccc(SC(F)(F)F)cc2)nc1N here?
A: 93%

Q: And the Activity [15]?
A: Active

Q: What about the Activity [9] of the same compound?
A: inactive

Q: What about the “fold change (FC)” value [16] of the same compound?
A: 8

Q: And the Activity [10]?
A: Dose-dependent effect

Q: What about the Activity [17] of the same compound?
A: 71%

Q: What does the source list for CCOC(=O)Nc1ccc(OCc2ccc(C(F)(F)F)cc2)nc1N?
A: viability at 3 µM [18]: 65%; Activity [9]: inactive; Activity [11]: Dose-dependent effect

Q: Which results are given for CCOC(=O)Nc1ccc(NCc2ccc(Cl)cc2)nc1N?
A: viability at 3 µM [1]: 64.3%; Activity [4]: inactive; inhibition [5]: inactive; Activity [6]: inactive; Activity [9]: inactive; fold change (FC) [19]: >12; fold change (FC) [16]: >5; Activity [10]: Dose-dependent effect; Activity [20]: -20%; Activity [21]: 104%

Q: With CCOC(=O)Nc1ccc(NCc2ccc(C(F)(F)F)nc2)nc1N as the compound, how does the viability at 3 µM [1] read?
A: 81.6%

Q: What about the viability at 0.1 µM [2] of the same compound?
A: 74%

Q: With CCCOC(=O)Nc1ccc(NCc2ccc(F)cc2)nc1N as the compound, how does the viability at 3 µM [1] read?
A: 46.7%

Q: With CCOC(=O)Nc1ccc(NCc2ccc(C)cc2)nc1N as the compound, how does the viability at 3 µM [1] read?
A: 136%

Q: For CCOC(=O)Nc1ccc(NCc2ccccc2)nc1, which viability at 3 µM [1] is on record?
A: 67.5%
